Screens deposited in PubChem BioAssay by Johns Hopkins Ion Channel Center.
This is a sample that favours compounds with a hit; in the whole collection about 3.1% have one here.
KCNK9 block: KCNK9 potassium channel inhibitors, primary screen, HEK293 cells, thallium flux; hit rate 1.2% among 310,000; B-score at 10 µM; AID 488922, 2010; FluxOR thallium flux fluorescence; active compounds read low; Potassium channel subfamily K member 9 (Homo sapiens), Q9NPC2;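 active = ratio B-score over 3 SD below the library mean, with starting fluorescence within 5 SD of its mean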;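 also: negative B-score means less thallium flux so channel inhibition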
Target sequence (Q9NPC2 whole entry, looked up): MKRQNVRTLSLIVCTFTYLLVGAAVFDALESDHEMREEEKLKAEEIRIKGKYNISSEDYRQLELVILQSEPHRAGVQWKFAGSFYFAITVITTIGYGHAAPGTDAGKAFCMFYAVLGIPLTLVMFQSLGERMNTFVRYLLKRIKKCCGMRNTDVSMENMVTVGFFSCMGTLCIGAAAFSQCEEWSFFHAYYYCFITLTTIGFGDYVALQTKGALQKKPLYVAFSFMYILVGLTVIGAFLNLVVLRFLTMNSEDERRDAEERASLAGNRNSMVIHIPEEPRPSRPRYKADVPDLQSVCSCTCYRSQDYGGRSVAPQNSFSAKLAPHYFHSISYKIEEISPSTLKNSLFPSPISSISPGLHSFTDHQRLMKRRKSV
KCNK3 inh: human KCNK3 channel inhibitors, primary screen, CHO cells, FluxOR thallium flux, B-score. Potassium channel subfamily K member 3 (Homo sapiens), O14649. FluxOR fluorescence; active compounds read low. B-score at 10 µM. hit rate 0.84% among 340,000. AID 602410, 2012;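 active = B-score under library mean minus 4 SD, starting fluorescence ratio at most library mean plus 5 SD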;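 also: more negative B-score means stronger inhibition of thallium flux through KCNK3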
hERG protect: hERG rescue from dofetilide block, primary screen, cell-based, CHO-hERG, FluxOR thallium flux, dofetilide IC70. Voltage-gated inwardly rectifying potassium channel KCNH2 (Homo sapiens), Q12809. dofetilide IC70 present. activation (rescue from dofetilide block), less the hit threshold, % at 10 µM. hit rate 0.51% among 310,000. AID 1511, 2009;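 active = activation above the mean of controls blocked by dofetilide plus 5 SD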;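 also: thallium influx through hERG after potassium depolarization seen as dye fluorescence rise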
KCNQ1 inh: inhibitors of human KCNQ1 channel, primary screen, cell-based, thallium flux, high-throughput; CHO-K1 KCNQ1, FluxOR thallium flux fluorescence; active compounds read high; B-score at 10 µM; hit rate 1.3% among 310,000;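 active = compounds whose thallium flux B-score, printed positive for inhibition, exceeds three library SD while starting fluorescence stays within three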;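 also: channel opened by potassium depolarization with thallium stimulus after 20 min compound exposure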
KCNQ1 pot: potentiators or activators of KCNQ1 channel, primary screen, cell-based, thallium flux, high-throughput. CHO-K1 KCNQ1, thallium flux FluxOR fluorescence; active compounds read high. B-score at 10 µM. Potassium voltage-gated channel subfamily KQT member 1 (Homo sapiens), P51787. hit rate 0.35% among 310,000;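 active = fluorescence ratio B-score, a plate-corrected score, at least three library SD, with initial intensity B-score within 5 SD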
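Assay system: CHO-K1 cells stably expressing KCNQ1. Medium: assay buffer for compound exposure, DMSO matched across wells. Timing: 37 °C overnight plating, 90-min dark dye load, 20-min compound pretreatment. Signal: kinetic FluxOR fluorescence, 10 s baseline plus 110 s post-stimulus.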
Numbers without * were called inactive; i = inactive; nt = no result shown.

SMILES | KCNK9 block | KCNK3 inh | hERG protect | KCNQ1 inh | KCNQ1 pot
CCCCN=C(NNc1ccc(Br)cc1)C(=O)OCC | -7.57* | i | -5.8 | i | i
CC(CC(=O)Nc1ccc(Cl)c([N+](=O)[O-])c1)c1ccccc1 (stereo unspecified) | i | i | -16.1 | 10* | i
N#CC1=C(N)NC(SCC(=O)c2ccc(Br)cc2)=C(C#N)C12CCCCC2 | i | i | -26.3 | 12* | i
COc1cccc([C@@H]2CC=C(C(=O)O)[C@H](c3cccc(Cl)c3)N2S(=O)(=O)c2ccc(C)cc2)c1 | nt | i | nt | nt | nt
O=C(NC(Cc1ccccc1)C(=O)O)/C(=C/c1ccco1)NC(=O)c1cccc([N+](=O)[O-])c1 (stereo unspecified) | i | i | 52.5* | i | i
C=CCC1(CC=C)CCCN1C(=O)c1cc(COc2ccccc2SC)on1 | i | i | -11.7 | 7* | i
O=C(NC(=S)Nc1ccc(N2CCOCC2)c(Cl)c1)C(c1ccccc1)c1ccccc1 | i | i | -6.2 | 6* | i
COc1ccc(NC(=O)c2sccc2-n2cccc2)cc1 | i | i | -9.8 | i | i
O=C(NC(=S)N1CCCc2ccccc21)c1ccccc1 | i | i | 2.0 | i | i
Cc1[nH]c2c(ccc3cccnc32)c1C | i | i | -8.7 | i | i
COc1ccc(/C=C/c2nc3ccccc3n2Cc2ccccc2OC)cc1 | i | i | -14.6 | i | i
CCOC(=O)C1CCN(Cc2ccc(OC)c(C)c2OC)CC1 | i | i | -5.0 | i | i
COc1ccc(-c2noc(C3CCCN(S(=O)(=O)c4ccc(C)c(Cl)c4)C3)n2)cc1OC (stereo unspecified) | i | i | -15.0 | i | i
O=c1c(-c2ccccc2)c[nH]n1-c1cccc([N+](=O)[O-])c1 | i | i | -11.8 | 7* | i
S=C(c1ccc2c(c1)OCO2)N1CCN(c2cccc(Cl)c2)CC1 | nt | i | nt | nt | nt
C=CCOc1cccc(/C=C2\C(=O)N(Cc3ccc(C)cc3)C(C)=C2C(=O)OC)c1 | i | i | -10.8 | i | i
COc1ccccc1/C=C/C=N/n1c(-c2ccccc2)n[nH]c1=S | i | i | -3.8 | i | i
Cc1ccc(NC(=O)c2ccccc2NS(=O)(=O)c2ccc(Cl)s2)cc1S(=O)(=O)N1CCOCC1 | i | i | -21.7 | 6* | i
CNC(=S)N(CCc1c(C)[nH]c2ccc(Cl)cc12)Cc1cccs1 | i | nt | -14.9 | i | i
CC(C(=O)Nc1cccc(Br)c1)c1ccc([N+](=O)[O-])cc1 (stereo unspecified) | i | i | -7.2 | 6* | i
O=C(NNC(=S)Nc1ccc(F)cc1)c1cccc([N+](=O)[O-])c1 | i | i | -13.1 | i | i
Cc1c(C(=O)NCCN2CCOCC2)oc2ccccc12 | i | i | 48.2* | i | i
S=C(Nc1ccc(Nc2ccccc2)cc1)Nc1ccccn1 | -7.08* | i | -6.5 | i | i
CC(Sc1nnc2n1CCCCC2)C(=O)Nc1ccc(S(N)(=O)=O)cc1 (stereo unspecified) | nt | i | nt | nt | nt
CCOc1ccccc1N1CCN(C(=O)c2cc(-c3cc(OC)ccc3OC)nc3ccccc23)CC1 | i | i | -18.5 | 6* | i
SMILES | KCNK9 block | KCNK3 inh | hERG protect | KCNQ1 inh | KCNQ1 pot
COc1cccc(NC(=S)NCCC(c2ccccc2)c2ccccc2)c1 | i | i | -9.6 | 10* | i
Cc1cc(NC(=S)N(Cc2ccc(Br)cc2)Cc2ccc(C(=O)O)cc2)ccc1Cl | -6.84* | i | -21.5 | i | i
Cc1ccc(S(=O)(=O)N2CCN(C(=O)CCC(=O)Nc3ccc(F)cc3F)CC2)cc1 | nt | i | nt | nt | nt
CCOC(=O)C(=NCCCN(C)C)NNc1ccc(Br)cc1 | i | i | -6.0 | i | i
COc1cccc(CN2CCN(Cc3cc4ccccc4[nH]3)CC2CCO)c1 (stereo unspecified) | i | i | -10.2 | i | 13*
CCOC(=O)c1c(C)[nH]c(N=Nc2cccc(C)c2)c1C | i | i | -10.9 | i | i
CCCc1nnc(NC(=O)CCC(=O)N2CCN(Cc3ccc(Cl)cc3)CC2)s1 | i | i | -5.4 | i | i
COc1ccc(OC)c(C(=O)NC(CC(N)=O)c2ccc(N3CCCCCC3)c([N+](=O)[O-])c2)c1 (stereo unspecified) | i | i | -12.3 | i | i
CCCC(=O)C1=C(O)C(C(=O)OC)C(C)(C)CC1=Nc1cccc2ccccc12 (stereo unspecified) | i | i | -4.3 | 6* | i
C=CCN(CC=C)C(=S)NC(=O)Cc1cccc2ccccc12 | i | i | 10.2* | i | 10*
Cc1ccc(NC(=S)NC(=O)c2cncc(Br)c2)cc1Cl | i | i | 8.8* | i | i
COc1ccccc1NC(=O)Nc1nc(CC(=O)Nc2ccc(OC)c(OC)c2)cs1 | i | i | -12.3 | i | i
CCc1nc(NCC2CCCO2)c2oc3ccccc3c2n1 (stereo unspecified) | i | -28* | -6.7 | i | i
Cc1ccc(/C=C2/NC(=O)N(Cc3ccccc3F)C2=O)s1 | i | i | -5.0 | i | i
COc1ccc(Nc2nc(-c3cccs3)cs2)c(OC)c1 | i | i | -14.3 | i | i
COc1ccc(C(C[N+](=O)[O-])c2c(-c3ccccc3)cc3ccccn23)cc1OC (stereo unspecified) | i | i | -16.3 | i | i
CC1=CC2C(C3C=CC2(C)C(=O)C3(C)O)C(C)(O)C1=O (stereo unspecified) | nt | i | nt | nt | nt
S=C(N/N=C/c1cccc2ccccc12)Nc1cccc(Cl)c1 | i | i | 5.3* | i | 8*
CCCc1c(C)nc(N2CCN(c3cccc(OC)c3)CC2)[nH]c1=O | i | i | 5.9* | i | i
CCCCn1c(N)c(N(CCOC)C(=O)CCS(=O)(=O)c2ccc(Cl)cc2)c(=O)[nH]c1=O | i | i | -10.7 | i | i
Cc1ccc2c(=O)c(C(=O)NCc3cccs3)c[nH]c2c1 | i | i | 4.8* | i | i
CN(CCC1CCOCC1)C(=O)C1CCC(=O)N(CCc2cccc(F)c2)C1 (stereo unspecified) | i | i | -9.5 | i | i
